Reference: ChEMBL document CHEMBL3352026, “Structure-activity relationship of highly potent galactonoamidine inhibitors toward β-galactosidase (Aspergillus oryzae)” (J Med Chem, 2014)

target: T1, Beta-galactosidase (Aspergillus oryzae, UniProt Q2U7N3); experiment: Inhibition of Aspergillus oryzae beta-galactosidase using 2-chloro-4-nitrophenyl beta-Dgalactopyranoside as substrate by spectrophotometry
T1 sequence (Q2U7N3 whole entry): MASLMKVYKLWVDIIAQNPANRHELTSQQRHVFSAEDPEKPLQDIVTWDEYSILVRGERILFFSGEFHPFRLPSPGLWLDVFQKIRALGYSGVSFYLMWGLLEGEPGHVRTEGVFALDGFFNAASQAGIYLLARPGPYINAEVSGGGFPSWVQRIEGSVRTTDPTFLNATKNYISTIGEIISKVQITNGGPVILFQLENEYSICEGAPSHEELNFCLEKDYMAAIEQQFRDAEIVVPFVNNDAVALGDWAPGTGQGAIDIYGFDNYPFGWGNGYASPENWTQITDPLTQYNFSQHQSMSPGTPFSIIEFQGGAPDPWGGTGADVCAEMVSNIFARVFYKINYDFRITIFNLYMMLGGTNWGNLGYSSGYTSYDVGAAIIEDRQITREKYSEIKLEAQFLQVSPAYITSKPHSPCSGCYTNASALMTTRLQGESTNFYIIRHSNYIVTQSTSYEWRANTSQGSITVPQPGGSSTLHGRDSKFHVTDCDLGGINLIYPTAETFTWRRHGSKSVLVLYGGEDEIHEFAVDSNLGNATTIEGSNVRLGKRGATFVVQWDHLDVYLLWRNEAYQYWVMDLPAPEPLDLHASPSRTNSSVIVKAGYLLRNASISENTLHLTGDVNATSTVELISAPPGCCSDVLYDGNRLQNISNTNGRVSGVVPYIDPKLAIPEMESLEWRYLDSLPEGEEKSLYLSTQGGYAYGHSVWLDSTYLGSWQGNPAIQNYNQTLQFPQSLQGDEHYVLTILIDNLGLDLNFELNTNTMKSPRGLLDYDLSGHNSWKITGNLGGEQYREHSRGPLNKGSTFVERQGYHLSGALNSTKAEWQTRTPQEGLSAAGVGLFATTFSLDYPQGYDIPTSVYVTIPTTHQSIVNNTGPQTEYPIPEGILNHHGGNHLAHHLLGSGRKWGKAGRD
Outline: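 Dextrin-stabilised lyophilised A. oryzae enzyme in 50 mM acetate, pH 5.00, 30 °C, 100 μL. Substrate plus inhibitor preincubated 30 min before enzyme addition. 2-chloro-4-nitrophenolate read at 405 nm. […] For IC50, substrate was fixed, inhibitor 5 × 10⁻⁴–50 μM, read at 60 min against blanks, in duplicate.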

| SMILES | Ki | IC50 |
| --- | --- | --- |
| COc1ccc(C/N=C2\N[C@H](CO)[C@H](O)[C@H](O)[C@H]2O)cc1 | 17.1 nM |  |
| OC[C@H]1N/C(=N\Cc2ccc(C(F)(F)F)cc2)[C@H](O)[C@@H](O)[C@H]1O | 15.7 nM |  |
| OC[C@H]1N/C(=N\Cc2ccc(F)cc2)[C@H](O)[C@@H](O)[C@H]1O | 10.1 nM |  |
| CC(C)(C)c1ccc(C/N=C2\N[C@H](CO)[C@H](O)[C@H](O)[C@H]2O)cc1 | 20.6 nM |  |
| OC[C@H]1N/C(=N\Cc2ccccc2F)[C@H](O)[C@@H](O)[C@H]1O | 16.1 nM |  |
| OC[C@H]1N/C(=N\Cc2cccc(F)c2)[C@H](O)[C@@H](O)[C@H]1O | 20.3 nM |  |
| OC[C@H]1N/C(=N\Cc2ccccc2)[C@H](O)[C@@H](O)[C@H]1O | 21.1 nM |  |
| Cc1ccccc1C/N=C1\N[C@H](CO)[C@H](O)[C@H](O)[C@H]1O | 23.6 nM |  |
| Cc1cccc(C/N=C2\N[C@H](CO)[C@H](O)[C@H](O)[C@H]2O)c1 | 29.4 nM |  |
| Cc1ccc(C/N=C2\N[C@H](CO)[C@H](O)[C@H](O)[C@H]2O)cc1 | 8 nM | 36 nM |
| CCC/N=C1\N[C@H](CO)[C@H](O)[C@H](O)[C@H]1O | 149 nM |  |
| CCCCCCC/N=C1\N[C@H](CO)[C@H](O)[C@H](O)[C@H]1O | 10.8 nM | 107 nM |
| CCCCCCCCCCCC/N=C1\N[C@H](CO)[C@H](O)[C@H](O)[C@H]1O | 48.4 nM |  |
| CCCCC(CC)/N=C1\N[C@H](CO)[C@H](O)[C@H](O)[C@H]1O (stereo partly drawn) | 7.8 nM | 22 nM |
| OC[C@H]1N/C(=N\CCCc2ccccc2)[C@H](O)[C@@H](O)[C@H]1O | 8.6 nM | 36 nM |
| OC[C@H]1N/C(=N\C2CC2)[C@H](O)[C@@H](O)[C@H]1O | 31.9 nM |  |
| OC[C@H]1N/C(=N\C2CCCCC2)[C@H](O)[C@@H](O)[C@H]1O | 602 nM | 4800 nM |
| OC[C@H]1N/C(=N\CC2CC2)[C@H](O)[C@@H](O)[C@H]1O | 9.5 nM | 0.86 nM |
| OC[C@H]1N/C(=N\CC2CCCCC2)[C@H](O)[C@@H](O)[C@H]1O | 11.3 nM | 22 nM |
| OC[C@H]1N/C(=N\CC2CCCCCC2)[C@H](O)[C@@H](O)[C@H]1O | 6.3 nM | 36 nM |
| N=C1N[C@H](CO)[C@H](O)[C@H](O)[C@H]1O | 150 nM |  |
| O=C1N[C@H](CO)[C@H](O)[C@H](O)[C@H]1O | 615 nM |  |

target: not listed separately; experiment: Inhibition of almond beta-glucosidase; parameters: species or system Prunus dulcis

| Ki | SMILES |
| --- | --- |
| ≤ 1.2 nM | OC[C@H]1N/C(=N/CCc2ccccc2)[C@H](O)[C@@H](O)[C@H]1O |

target: not listed separately; experiment: Inhibition of Aspergillus niger beta-glucosidase

| Ki | SMILES |
| --- | --- |
| ≤ 1.2 nM | OC[C@H]1N/C(=N/CCc2ccccc2)[C@H](O)[C@@H](O)[C@H]1O |

target: not listed separately; experiment: Inhibition of Caldicellulosiruptor saccharolyticus beta-glucosidase

| Ki | SMILES |
| --- | --- |
| ≤ 1.2 nM | OC[C@H]1N/C(=N/CCc2ccccc2)[C@H](O)[C@@H](O)[C@H]1O |
